Screening results (PubChem BioAssay)
MLL AF4-AF9 inh: inhibitors of AF4 peptide binding to AF9, primary screen, biochemical, AlphaScreen, biotin-AF4 peptide, FLAG-AF9, single point | Protein AF-9 (Homo sapiens), P42568 | inhibition, % at 10 µM | 350,000 compounds, 0.47% hits;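 active = every replicate reaching a set inhibition limit, whatever the replicate mean, cut at about 25% in these data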
rRNA inh HTS: reduced GFP signal of wild-type E. coli, primary screen, bacterial rRNA inhibitor project, GFP/RFP fluorescence, OD600, single point. AID 720706, 2013. E. coli WT GFP vs humanized-ribosome RFP mutants, 24 h; hits give low values; DMSO median 0, no signal -100. 350,000 compounds, 1.6% hits. GFP signal change (wild-type ribosome), % (test concentration not listed);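 active = significant combined selectivity score with lowered wild-type GFP, culture density cut under 30%, mutant RFP and density less affected; inactive = any of these conditions unmet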
RAD52 anneal inh: RAD52 DNA annealing inhibitors, primary screen, biochemical, FRET, single point, set 2. recombinant RAD52 DNA annealing, FRET fluorescence. 360,000 compounds, 0.46% hits. DNA repair protein RAD52 homolog (Homo sapiens), P43351. inhibition, % at 18.7 µM;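 active = every replicate showing at least 50% inhibition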
RAD54 inh: inhibitors of human RAD54 branch migration, primary screen, biochemical, fluorescence, single point; DNA repair and recombination protein RAD54-like (Homo sapiens), Q92698; RAD54 Holliday junction branch migration, FAM/BHQ fluorescence; inhibition, % at 10.4 µM; 360,000 compounds, 0.14% hits;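 active = mean normalized replicate activity at least 40 and at least half of replicates scoring 40 or more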;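 also: inhibitors cause a drop in the FAM fluorescence signal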
Target sequence (Q92698 whole entry, looked up): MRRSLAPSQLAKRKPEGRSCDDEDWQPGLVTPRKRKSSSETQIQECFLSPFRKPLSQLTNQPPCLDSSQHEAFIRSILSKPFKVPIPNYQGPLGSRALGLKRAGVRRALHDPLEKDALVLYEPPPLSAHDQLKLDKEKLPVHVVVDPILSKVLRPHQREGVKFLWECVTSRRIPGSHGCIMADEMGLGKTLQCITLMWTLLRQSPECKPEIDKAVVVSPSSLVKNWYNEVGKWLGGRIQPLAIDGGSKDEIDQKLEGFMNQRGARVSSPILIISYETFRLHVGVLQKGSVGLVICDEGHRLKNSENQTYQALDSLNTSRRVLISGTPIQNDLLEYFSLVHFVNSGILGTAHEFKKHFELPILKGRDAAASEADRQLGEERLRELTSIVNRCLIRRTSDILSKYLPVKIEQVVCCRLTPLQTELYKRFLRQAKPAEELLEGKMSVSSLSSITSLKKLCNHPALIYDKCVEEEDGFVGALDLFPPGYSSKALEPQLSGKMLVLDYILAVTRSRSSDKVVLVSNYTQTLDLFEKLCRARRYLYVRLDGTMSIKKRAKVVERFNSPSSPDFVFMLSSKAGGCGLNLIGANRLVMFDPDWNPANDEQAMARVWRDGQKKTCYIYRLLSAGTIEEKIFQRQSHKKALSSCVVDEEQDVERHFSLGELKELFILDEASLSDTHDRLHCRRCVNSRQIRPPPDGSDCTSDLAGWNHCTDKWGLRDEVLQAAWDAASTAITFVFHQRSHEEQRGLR
E-sel inducer: E-selectin induction in HUVECs, primary screen, imaging, HUVEC, immunofluorescence imaging, single point; P16581; normalized: neutral wells 0, TNF-alpha wells 100; activation, % at 7.58 µM; 260,000 compounds, 0.37% hits; AID 686992, 2013;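 active = mean E-selectin-positive cell signal at least 10% of the positive control, reached in at least 60% of replicates, without over 20% cell loss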
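Assay system: HUVEC, human umbilical vein endothelial cells / Amount: 3,000 HUVEC/well / Controls: TNF-alpha positive control, DMSO neutral control / Compound dosing: single concentration / Medium: EGM-2 over gelatin coat / Evaluation: percent E-selectin-positive cells / Signal: immunofluorescence imaging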
INS-1E GSIS act: GLuc luminescence reporter in INS-1E cells, primary screen for activators of glucose-dependent secretion of insulin. AID 743287, 2014. activation, % at 16.6 µM. 370,000 compounds, 0.61% hits. INS-1E GLuc reporter insulin secretion, 2-3 h;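 active = lowest replicate activation of at least 40%, so every replicate reaches that level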
A number is an active result; - = inactive; . = no result given. An excerpt weighted towards active compounds, which were near 2.6% of everything screened.

SMILES	MLL AF4-AF9 inh	rRNA inh HTS	RAD52 anneal inh	RAD54 inh	E-sel inducer	INS-1E GSIS act
CC(C)[C@@H]1CC[C@@H](C)C[C@H]1OC[B-](F)(F)F	-	-	-	.	-	69
CC1=CC(=O)C=C(C)C1=NOS(=O)(=O)c1ccccc1	.	.	.	-	.	186
C[C@H]1CN([C@@H](C)CO)C(=O)c2cccc(NC(=O)Nc3ccc(F)cc3)c2O[C@H]1CN(C)S(C)(=O)=O	-	-	-	-	.	-
O=C(O)C[C@H]1CC[C@H](NC(=O)Nc2cc(F)ccc2F)[C@@H](CO)O1	-	-	-	-	-	-
O=C(NCc1ccccc1)C1CCN(S(=O)(=O)c2cc([N+](=O)[O-])ccc2Cl)CC1	-	-	-	.	.	-
Cc1cccc(NC(=O)/C(C#N)=C/c2ccccc2Cl)n1	-	-22	-	-	.	-
O=C(Nc1ccc([N+](=O)[O-])cc1NC(=O)c1ccccc1)c1ccccc1	-	-	-	-	-	85
COc1ccc(C#Cc2ccc([C@H]3[C@@H](CO)N4CCCCN(C(=O)Nc5ccc(F)cc5)C[C@H]34)cc2)cc1	-	-	-	-	-	-
CCOc1ccc(OCCC(=O)N(CC)CC(=O)NCc2cccs2)cc1	-	-	-	-	.	41.1
O=C(Cc1ccncc1)Nc1ccc2c(c1)[C@H]1C[C@@H](CC(=O)NC3CCCC3)O[C@H](CO)[C@H]1O2	-	-	-	-	-	-
Fc1ccc(-c2cc(C(F)(F)F)nc(-n3cncn3)n2)cc1	.	.	.	.	.	51.5
O=C(NCc1ccccc1)c1ncn(Cc2ccccc2)c1C(=O)NCc1ccccc1	-	-	-	-	-	-
CN(CCOCCOc1ccc(Cl)cc1Br)Cc1ccccc1	-	-36.6	-	.	-	-
Cc1ccsc1/C=N/NC(=O)c1nnn(-c2nonc2N)c1C(C)C	-	-18	-	-	.	-
CN(C)C1=NCC(CSC(=N)N)S1 (centres undefined)	-	-37	-	-	-	-
O=S(=O)(CCN1C=CC(C(F)(F)F)=NCC1)c1ccc(Cl)cc1Cl	44	.	-	-	-	-
Cc1ccccc1OCCNc1cc(N2CC(C)NC(C)C2)ccc1[N+](=O)[O-] (centres undefined)	38	-	-	-	-	42
C[C@@H]1CCCCO[C@@H](CN(C)Cc2ccc(Cl)c(Cl)c2)[C@@H](C)CN([C@H](C)CO)C(=O)c2cc(N(C)C)ccc2O1	47.5	-	-	-	-	-
Cc1noc(C)c1NC(=O)Nc1ccc2c(c1)CC(=O)N([C@@H](C)CO)C[C@@H](C)[C@H](CN(C)C)O2	-	-	-	-	-	-
Cc1ccc(N(C(=O)Nc2ccccc2)C2=NCCC2)cc1	-	-	-	-	-	.
Cc1nn(-c2ccccc2)cc1/C=N/NC(N)=S	-	-21	-	-	.	-
COc1ccc(S(=O)(=O)N(C)C[C@H]2Oc3ccc(NC(=O)Nc4ccc5c(c4)OCO5)cc3C(=O)N([C@H](C)CO)C[C@H]2C)cc1	-	-	-	-	-	-
CN1C(=O)c2cc(NC(=O)Nc3ccc(Cl)cc3)ccc2OC[C@@H]2O[C@H](CC(=O)NCCN3CCCCC3)CC[C@@H]21	-	-	54	-	-	-
CCOC(=O)c1cnc(-n2nc(C)cc2C)nc1NC1CCCC1	-	-49	-	-	-	-
C[C@H]1CN([C@@H](C)CO)S(=O)(=O)c2ccc(C#Cc3ccccn3)cc2O[C@H]1CN(C)Cc1ccccc1	-	-	-	-	-	-
COCC(=O)N1CC2(CN(S(C)(=O)=O)C2)c2c(n(C)c3cc(OC)ccc23)[C@H]1CO	.	-	.	.	.	-
CCN1[C@@H]2Cn3c(ccc(/C=C/c4ccccc4)c3=O)[C@H]1[C@@H](C(=O)NC1Cc3ccccc3C1)[C@@H]2CO	-	-	-	.	-	-
O=C(C[C@H]1CC[C@@H]2[C@H](COC[C@@H](O)CN2S(=O)(=O)c2ccc(Cl)cc2)O1)N[C@@H]1CCN(Cc2ccccc2)C1	-	-	-	-	-	-
